According to ChEMBL document CHEMBL1137854, “Substituted piperazines as novel dipeptidyl peptidase IV inhibitors” (Bioorg Med Chem Lett, 2004):

How the values were obtained:
[1] = target: Dipeptidyl peptidase 2 (Homo sapiens, UniProt Q9UHL4); assay: Inhibitory concentration against quiescent cell proline peptidase
[2] = target: Dipeptidyl peptidase 4 (Homo sapiens, UniProt P27487); assay: Inhibitory concentration against Dipeptidylpeptidase IV
[3] = Clearance in rat; type: ADME, organism-based; conditions: in vivo
Outline: (§1)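 Male Sprague-Dawley rats given compound intravenously at 1 mg/kg and orally at 2 mg/kg; plasma drug concentrations measured by LC/MS/MS.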

[4] = Bioavailability in rat; type: ADME, organism-based; conditions: in vivo; outline: as §1

Sequence of Dipeptidyl peptidase 4 (P27487 whole entry): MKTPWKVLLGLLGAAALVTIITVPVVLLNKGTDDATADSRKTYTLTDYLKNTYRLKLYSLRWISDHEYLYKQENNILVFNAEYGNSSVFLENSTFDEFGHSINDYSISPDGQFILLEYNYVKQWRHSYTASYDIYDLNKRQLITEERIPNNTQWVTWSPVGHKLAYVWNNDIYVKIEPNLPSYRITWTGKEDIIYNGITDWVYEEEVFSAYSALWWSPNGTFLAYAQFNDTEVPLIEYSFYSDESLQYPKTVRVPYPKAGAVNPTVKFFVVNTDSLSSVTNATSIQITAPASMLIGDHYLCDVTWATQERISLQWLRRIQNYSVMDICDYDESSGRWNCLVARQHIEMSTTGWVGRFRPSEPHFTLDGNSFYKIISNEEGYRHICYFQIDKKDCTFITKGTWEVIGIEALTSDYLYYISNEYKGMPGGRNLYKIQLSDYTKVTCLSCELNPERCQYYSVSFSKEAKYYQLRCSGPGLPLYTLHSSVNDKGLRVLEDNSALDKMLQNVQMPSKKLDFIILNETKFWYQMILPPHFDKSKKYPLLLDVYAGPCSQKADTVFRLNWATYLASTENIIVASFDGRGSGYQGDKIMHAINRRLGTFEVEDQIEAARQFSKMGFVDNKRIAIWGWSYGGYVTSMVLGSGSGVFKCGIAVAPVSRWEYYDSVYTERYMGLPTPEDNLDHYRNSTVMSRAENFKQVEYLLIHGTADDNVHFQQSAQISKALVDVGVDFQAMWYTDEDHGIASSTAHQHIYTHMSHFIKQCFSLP

Row | Structure (SMILES) | IC50 [1] | IC50 [2] | clearance [3] | bioavailability [4]
1 | N[C@@H](CC(=O)N1CCNC[C@H]1Cc1ccc(F)cc1)Cc1ccccc1F | > 100000 nM | 166 nM |  | 
2 | NC(=O)CN1CCN(C(=O)C[C@H](N)Cc2ccccc2F)[C@H](Cc2ccccc2)C1 | 66000 nM | 114 nM |  | 
3 | N[C@@H](CC(=O)N1CCNCC1)Cc1ccccc1F | > 100000 nM | 3700 nM |  | 
4 | CN1CCN(C(=O)C[C@H](N)Cc2ccccc2F)[C@H](Cc2ccccc2)C1 | > 100000 nM | 225 nM |  | 
5 | N[C@@H](CC(=O)N1CCNC[C@H]1Cc1cccnc1)Cc1ccccc1F | > 100000 nM | 155 nM |  | 
6 | N[C@@H](CC(=O)N1CCOC[C@H]1Cc1ccccc1)Cc1ccccc1F | > 100000 nM | 108 nM |  | 
7 | N[C@@H](CC(=O)N1CCNC[C@H]1Cc1cscn1)Cc1ccccc1F | > 100000 nM | 143 nM |  | 
8 | N[C@@H](CC(=O)N1CCCC[C@H]1Cc1ccccc1)Cc1ccccc1F | > 100000 nM | 1040 nM |  | 
9 | C[C@@H]1CNCCN1C(=O)C[C@H](N)Cc1ccccc1F | > 100000 nM | 1600 nM |  | 
10 | CS(=O)(=O)Nc1cccc(NC(=O)CN2CCN(C(=O)C[C@H](N)Cc3ccccc3F)[C@H](Cc3ccccc3)C2)c1 |  |  | 130 mL/min/kg | < 1%
11 | N[C@@H](CC(=O)N1CCNC[C@H]1Cc1ccccc1)Cc1ccccc1F | > 100000 nM | 139 nM |  | 

Next, values leading:

Row | IC50 [1] | IC50 [2] | clearance [3] | bioavailability [4] | Structure (SMILES)
12 | 50000 nM | 922 nM |  |  | CC(C)[C@@H]1CNCCN1C(=O)C[C@H](N)Cc1ccccc1F
13 | 19000 nM |  |  |  | CS(=O)(=O)Nc1cccc(NC(=O)CN2CCN(C(=O)C[C@@H](N)Cc3ccccc3)C(Cc3ccccc3)C2)c1 (some centres undefined)
14 | 640 nM | 30 nM |  |  | CS(=O)(=O)Nc1cccc(NC(=O)CN2CCN(C(=O)C[C@H](N)Cc3ccc(F)c(F)c3)[C@H](Cc3ccccc3)C2)c1
15 | 15000 nM | 36000 nM |  |  | CS(=O)(=O)Nc1cccc(NC(=O)CN2CCN(C(=O)C[C@@H](N)Cc3ccc(F)c(F)c3)C(Cc3ccccc3)C2)c1 (some centres undefined)
16 | 23000 nM | 610 nM |  |  | N[C@@H](CC(=O)N1CCNC[C@H]1c1ccc(F)cc1)Cc1ccccc1F
17 | 7700 nM |  |  |  | CS(=O)(=O)Nc1cccc(NC(=O)CN2CCN(C(=O)C[C@H](N)Cc3ccccc3)C(Cc3ccccc3)C2)c1 (some centres undefined)
18 | 65000 nM |  |  |  | N[C@@H](CC(=O)N1CCNC[C@H]1Cc1ccccc1)Cc1cc(F)ccc1F
19 | 450 nM | 44 nM |  |  | CS(=O)(=O)Nc1cccc(NC(=O)CN2CCN(C(=O)C[C@H](N)Cc3ccc(F)c(F)c3)C(Cc3ccccc3)C2)c1 (some centres undefined)
20 | 280 nM | 1100 nM |  |  | CS(=O)(=O)Nc1cccc(NC(=O)CN2CCN(C(=O)C[C@H](N)Cc3ccc(F)c(F)c3)[C@@H](Cc3ccccc3)C2)c1
21 | 15000 nM | 405 nM |  |  | N[C@@H](CC(=O)N1CCN(Cc2ccccc2)C[C@H]1Cc1ccccc1)Cc1ccccc1F
